High-throughput results: PubChem, several laboratories
TPT1 inh: Candida albicans TPT1 enzyme inhibitors, primary screen, biochemical, fluorescence polarization; tRNA 2'-phosphotransferase TPT1 (Candida albicans SC5314); hit rate 0.81% among 300,000; inhibition, % at 5 µM; recombinant caTPT1, FP RNA substrate dephosphorylation;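 active = inhibition above the mean of all tested compounds plus 3 SD, set per screening campaign, cut at about 24% in these data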
Neddyl block: inhibitors of cullin neddylation, primary screen, biochemical, TR-FRET, uHTS, NAE and Ubc12. hit rate 0.58% among 360,000. inhibition, % at 25 µM. NEDD8-conjugating enzyme Ubc12 (Homo sapiens) + NEDD8-activating enzyme E1 regulatory …. AID 651699, 2012; in the data active = inhibition above about 36%
Rpn11 block: Rpn11 (PSMD14) deubiquitinase inhibitors, primary screen, biochemical, fluorescence polarization, uHTS | 26S proteasome non-ATPase regulatory subunit 14 (Homo sapiens), O00487 | human 26S proteasome, Ub4-pepOG fluorescence polarization; 20S core pre-blocked with epoxomicin | inhibition, % at 20 µM | hit rate 0.59% among 360,000 | AID 588493, 2011;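 active = inhibition at 20 µM, scaled to each plate's controls, above about 33%, limit read from the data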
CSN inh: inhibitors of CSN-mediated cullin deneddylation, primary screen, biochemical, fluorescence polarization, uHTS | hit rate 0.38% among 360,000 | COP9 signalosome complex subunit 5 (Homo sapiens), Q92905 | Purified CSN, SCF-Nedd8-OG deneddylation | inhibition, % at 12.5 µM;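 active = pattern-corrected inhibition above about 35%, with an unprinted fluorescence ratio check between 0.5 and 1.5, limit read from the data, passing the limit was not always enough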
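Assay system: purified human Csn5 enzyme expressed in HEK293T cells; Input: 0.24 nM Csn5 enzyme, final concentration; Reagent: 10 nM SCFSkp2-Nedd8OG; Compound dosing: 12.5 µM single point; Times: reaction 90 min, room temperature; Technique: fluorescence polarization readout.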
HNF4A DNA FP: change in binding of human HNF4A to DNA, primary screen, biochemical, fluorescence polarization, FITC-DNA; hit rate 0.3% among 360,000; AID 1224865, 2016; activity change, % at 10 µM; 1 h; in the data active = activity change above about 30%, passing the limit was not always enough
Target sequence (P41235 whole entry, looked up): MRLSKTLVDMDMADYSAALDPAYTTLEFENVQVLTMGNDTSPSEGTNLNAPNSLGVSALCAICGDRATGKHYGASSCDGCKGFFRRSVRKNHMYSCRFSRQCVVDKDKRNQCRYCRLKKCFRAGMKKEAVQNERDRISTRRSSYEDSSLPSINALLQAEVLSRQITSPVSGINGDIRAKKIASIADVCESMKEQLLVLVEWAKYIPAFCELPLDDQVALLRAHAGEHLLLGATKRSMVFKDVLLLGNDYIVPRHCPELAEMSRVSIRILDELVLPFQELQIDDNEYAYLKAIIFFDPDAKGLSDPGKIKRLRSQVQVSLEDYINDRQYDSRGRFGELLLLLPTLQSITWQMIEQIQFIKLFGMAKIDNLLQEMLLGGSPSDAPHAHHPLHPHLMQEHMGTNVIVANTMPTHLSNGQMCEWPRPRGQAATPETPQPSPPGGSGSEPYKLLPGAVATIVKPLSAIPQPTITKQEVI
Rin1-Abl PPI inh: inhibitors of Rin1-Abl protein binding, primary screen, biochemical, TR-FRET. inhibition, % at 7.35 µM. hit rate 0.4% among 360,000. AID 588664, 2011; in the data active = inhibition above about 5%, passing the limit was not always enough
TPT1 inh confirm: Candida albicans TPT1 inhibitors, confirmation, biochemical, fluorescence polarization, triplicate | shares compounds with TPT1 inh | inhibition, % at 5 µM | hit rate 74% among 2,400 | AID 2149, 2009 | recombinant caTPT1, RNase T1 coupled;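 active = inhibition above the primary screen limit, the mean inhibition of all tested compounds plus 3 SD, cut at about 25% in these data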
RNase T1 counter: RNase T1 inhibitors, counter-screen for TPT1 inhibitor project, biochemical, fluorescence polarization; shares compounds with TPT1 inh; RNase T1 cleavage, 1536-well; inhibition, % at 5 µM; hit rate 83% among 2,400;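 active = inhibition above the solvent-only control well mean plus 3 SD, limit set per screening run, cut at about 23% in these data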;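 also: inhibitors block cleavage so intact labeled substrate keeps polarization high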
Target sequence (P00651 whole entry, looked up): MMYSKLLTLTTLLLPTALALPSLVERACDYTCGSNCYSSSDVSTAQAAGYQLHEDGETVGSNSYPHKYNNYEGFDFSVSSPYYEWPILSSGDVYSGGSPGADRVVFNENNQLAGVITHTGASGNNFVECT
Rpn11 confirm: Rpn11 (PSMD14) deubiquitinase inhibitors, confirmation, biochemical, fluorescence polarization, single concentration; shares compounds with Rpn11 block; purified human 26S proteasome, Ub4-pepOG fluorescence polarization; proteasome pretreated with epoxomicin; inhibition, % at 20 µM; hit rate 29% among 1,900; AID 602318, 2012
MMP-2 counter: MMP-2 enzyme inhibition, confirmation, counter-screen for RPN11 inhibitor project, biochemical, fluorescence, single concentration. shares compounds with Rpn11 block. AID 602330, 2012. hit rate 4% among 1,900. recombinant MMP-2, FRET peptide cleavage fluorescence. inhibition, % at 20 µM;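 also: human MMP-2 activated beforehand with APMA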
Thrombin FP: bovine thrombin protease inhibition, confirmation, counter-screen for Rpn11 inhibitor project, biochemical, fluorescence polarization, single concentration. shares compounds with Rpn11 block. bovine thrombin cleavage of Ub4-pepOG. inhibition, % at 20 µM. hit rate 13% among 1,900;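 active = mean inhibition at least 40% at 20 µM, or signal 3 deviations below plate average, so some actives read negative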
HNF4a DNA conf: change in HNF4A binding to DNA, retest, confirmation, biochemical, fluorescence polarization, FITC-DNA. shares compounds with HNF4A DNA FP. 1 h. activity change, % at 12.5 µM. hit rate 99% among 210. AID 1224897, 2016; call rule not given here
Of the large screens only hits and unclear results are named; the others gave an inactive call (follow-up assays come after a bar, where shown). The list is not random: actives were taken first. Their share in the collection is about 2.4%. Rule as the data show it, unless noted: active = inhibition above about 40%; inactive = the rest.

CC(=O)c1sc(N/N=C\c2cccc(Br)c2)nc1C	TPT1 inh 67, HNF4A DNA FP 39 (not shown: Neddyl block, Rpn11 block) | TPT1 inh confirm 78 | RNase T1 counter 81 | HNF4a DNA conf 57
Cc1ccc2[nH]c3c(=O)n(CC(=O)N4CC(C)CC(C)C4)ncc3c2c1 (configuration not stated)	none
O=C(CSc1ncnc2scc(-c3ccccc3)c12)N1CCN(Cc2ccc3c(c2)OCO3)CC1	TPT1 inh 41, Rpn11 block 50, HNF4A DNA FP 46 | TPT1 inh confirm 66 | RNase T1 counter 77 | Rpn11 confirm inactive | MMP-2 counter inactive | Thrombin FP inactive | HNF4a DNA conf 37
c1ccc(-c2csc3ncnc(N4CCN(Cc5ccc6c(c5)OCO6)CC4)c23)cc1	none
CCCOc1ccc(-c2nn(-c3ccccc3)cc2/C=C2\SC(N)=NC2=O)cc1	none (not shown: Neddyl block)
Cc1nnc(N/N=C/c2ccccc2F)n1N	none
O=C1NC(=S)N(C(=O)c2ccc(F)cc2)/C1=C/c1ccccc1	TPT1 inh 110, CSN inh 55, HNF4A DNA FP 78 (not shown: Rpn11 block) | TPT1 inh confirm 108 | RNase T1 counter 116 | HNF4a DNA conf 89
O=C(/C=C\Nc1ccc2c(c1)OCO2)c1ccc(Cl)s1	TPT1 inh 25, Rpn11 block 36, HNF4A DNA FP 88 | TPT1 inh confirm 39 | RNase T1 counter 49 | Rpn11 confirm inactive | MMP-2 counter inactive | Thrombin FP inactive | HNF4a DNA conf 61
COc1ccc2c(-c3ccccc3)cc(SCC(N)=O)nc2c1	TPT1 inh 35, HNF4A DNA FP 43 (not shown: Rpn11 block) | TPT1 inh confirm 39 | RNase T1 counter 50 | HNF4a DNA conf 49
O=Cc1sc(Nc2ccccc2)nc1Cl	TPT1 inh 76, Rpn11 block 76, HNF4A DNA FP 37 | TPT1 inh confirm 74 | RNase T1 counter 86 | Rpn11 confirm 60 | MMP-2 counter inactive | Thrombin FP inactive | HNF4a DNA conf 59
COc1ccccc1N1CCN(CC(=O)Nc2ccc(-n3cnnn3)cc2)CC1	none
COc1ccc(NC(=O)CN(C)S(=O)(=O)c2ccc(C)cc2)c([N+](=O)[O-])c1	TPT1 inh 41, Rpn11 block 82, HNF4A DNA FP 59 | TPT1 inh confirm 49 | RNase T1 counter 62 | Rpn11 confirm inactive | MMP-2 counter inactive | Thrombin FP inactive | HNF4a DNA conf 59
CCOC(=O)C1CCCN(CC(=O)Nc2nc(-c3ccccc3)cs2)C1 (configuration not stated)	none
O=[N+]([O-])c1ccc(-c2ccc(/C=N/Nc3nc(N4CCCC4)nc(N4CCCC4)n3)o2)cc1	TPT1 inh 29, HNF4A DNA FP 33 (not shown: Rpn11 block) | TPT1 inh confirm 43 | RNase T1 counter 59 | HNF4a DNA conf 35
Cc1ccc(C)c(N(CC(=O)N/N=C/c2ccc(-c3ccc([N+](=O)[O-])cc3)o2)S(=O)(=O)c2ccccc2)c1	TPT1 inh 41, CSN inh 44, HNF4A DNA FP 93 (not shown: Rpn11 block) | TPT1 inh confirm 51 | RNase T1 counter 61 | HNF4a DNA conf 54
CSc1nnc(C)c(/C=C/Nc2ccc(C)cc2)n1	TPT1 inh 156, HNF4A DNA FP 53 (not shown: Rpn11 block) | TPT1 inh confirm 134 | RNase T1 counter 128 | HNF4a DNA conf 88
COc1ccccc1-c1csc(NC(=O)c2cc(-c3cccs3)nc3ccccc23)n1	none (not shown: Neddyl block)
CNC(=O)c1ccc(-c2sc3nc(N4CCOCC4)c4c(c3c2N)CC(C)(C)OC4)o1	none (not shown: Neddyl block)
O=C1c2ccccc2S(=O)(=O)c2cc(N3CCOCC3)ccc21	TPT1 inh 34, Rpn11 block 48, HNF4A DNA FP 45 | TPT1 inh confirm 35 | RNase T1 counter 46 | Rpn11 confirm 44 | MMP-2 counter inactive | Thrombin FP inactive | HNF4a DNA conf 50
CN(CC(=O)Nc1c(Cl)cccc1Cl)C(=O)Cc1ccc(S(=O)(=O)N2CCOCC2)s1	none
COc1ccccc1Nc1nc(Cl)c(C=O)s1	TPT1 inh 45, CSN inh 38, HNF4A DNA FP 50 (not shown: Rpn11 block) | TPT1 inh confirm 70 | RNase T1 counter 83 | HNF4a DNA conf 89
CCCN(CCC)CCCNC(=O)c1ccc(CS(=O)(=O)c2c(Cl)cccc2Cl)o1	none
CN1C(=O)/C(=C/C=C2/CCCN2C)N(C)C1=S	TPT1 inh 41, Rpn11 block 47, HNF4A DNA FP 46 | TPT1 inh confirm 90 | RNase T1 counter 102 | Rpn11 confirm 56 | MMP-2 counter inactive | Thrombin FP inactive | HNF4a DNA conf 82
CC(NC(=O)/C(C#N)=C1\N=C(NC(=O)c2ccco2)c2ccccc21)c1ccccc1 (configuration not stated)	TPT1 inh 47, HNF4A DNA FP 74 | TPT1 inh confirm inactive | RNase T1 counter 31 | HNF4a DNA conf 36
Cc1nc2sc(C(c3ccc(Cl)cc3)N3CCN(c4ccccc4F)CC3)c(O)n2n1 (configuration not stated)	none
COc1cccc(/C=C/C(=O)OCC(=O)Nc2ccc(S(=O)(=O)N3CCCC3)cc2)c1	none (not shown: Neddyl block)
